Data: ChEMBL document CHEMBL4706570, “Structure-activity relationship studies and bioactivity evaluation of 1,2,3-triazole containing analogues as a selective sphingosine kinase-2 inhibitors” (Eur J Med Chem, 2020)
The source made the active and inactive calls. The calls are words filed in the database; no cut-off is given here.

How the values were obtained:
[1] = target: T1, Sphingosine kinase 2 (Homo sapiens) (UniProt Q9NRA0); test: Inhibition of recombinant human N-terminal His-tagged SphK2 (2 to 654 residues) expressed in baculovirus infected Sf21 cells at 125 uM using d-erythro-sphingosine as substrate incubated for 1 hr by ADP-Glo assay relative to control
T1 sequence (whole entry): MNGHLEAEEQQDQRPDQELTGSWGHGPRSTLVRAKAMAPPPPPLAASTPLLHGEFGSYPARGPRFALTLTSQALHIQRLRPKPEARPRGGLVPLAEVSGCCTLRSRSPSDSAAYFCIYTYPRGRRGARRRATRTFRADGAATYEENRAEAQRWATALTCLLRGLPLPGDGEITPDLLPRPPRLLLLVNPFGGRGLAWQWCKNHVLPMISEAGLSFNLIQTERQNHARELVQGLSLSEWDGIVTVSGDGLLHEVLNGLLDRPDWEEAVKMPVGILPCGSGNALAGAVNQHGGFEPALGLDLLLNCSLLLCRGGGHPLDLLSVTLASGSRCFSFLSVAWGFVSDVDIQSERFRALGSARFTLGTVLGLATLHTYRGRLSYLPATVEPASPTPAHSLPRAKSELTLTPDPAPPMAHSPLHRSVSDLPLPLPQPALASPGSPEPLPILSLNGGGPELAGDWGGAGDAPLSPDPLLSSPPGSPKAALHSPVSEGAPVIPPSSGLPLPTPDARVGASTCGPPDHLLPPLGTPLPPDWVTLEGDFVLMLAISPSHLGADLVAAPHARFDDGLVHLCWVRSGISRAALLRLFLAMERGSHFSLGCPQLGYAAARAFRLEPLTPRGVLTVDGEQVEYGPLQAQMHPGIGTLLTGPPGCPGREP

U-251 = test: Cytotoxicity against human U-251MG cells assessed as reduction in cell viability at 125 uM incubated for 24 hrs by Hoechst 33258 and PI staining based imaging analysis; format: functional
How it was run: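 U-251 MG glioblastoma cells grown in RPMI-1640 with 10% FBS, 1 mM sodium pyruvate and 1x Pen-Strep at 37 °C, 5% CO2. Seeded at 3000 cells/well, left about 16 h, then medium replaced with fresh medium containing 125 µM compound for 24 h. Stained with Hoechst 33258 for total cells and propidium iodide for apoptotic cells. Triplicate, S.E. reported.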

Sphingosine kinase 2 [2] = target: T2, Sphingosine kinase 2 (Homo sapiens, UniProt Q9NRA0); test: Inhibition of recombinant human N-terminal His-tagged SphK2 (2 to 654 residues) expressed in baculovirus infected Sf21 cells using d-erythro-sphingosine as substrate incubated for 1 hr by ADP-Glo assay
T2 sequence (Q9NRA0 whole entry): T1 sequence (whole entry)

Sphingosine kinase 2 [3] = target: T2, Sphingosine kinase 2; test: Inhibition of recombinant human Flag-tagged SphK2 transfected in HEK293 cells using d-erythro-sphingosine as substrate by [gamma32P]-ATP based assay
Sphingosine kinase 1 = Sphingosine kinase 1 (Homo sapiens, UniProt Q9NYA1); test: Inhibition of recombinant human Flag-tagged SphK1 transfected in HEK293 cells using d-erythro-sphingosine as substrate by [gamma32P]-ATP based assay
Chain of Sphingosine kinase 1 (Q9NYA1 whole entry): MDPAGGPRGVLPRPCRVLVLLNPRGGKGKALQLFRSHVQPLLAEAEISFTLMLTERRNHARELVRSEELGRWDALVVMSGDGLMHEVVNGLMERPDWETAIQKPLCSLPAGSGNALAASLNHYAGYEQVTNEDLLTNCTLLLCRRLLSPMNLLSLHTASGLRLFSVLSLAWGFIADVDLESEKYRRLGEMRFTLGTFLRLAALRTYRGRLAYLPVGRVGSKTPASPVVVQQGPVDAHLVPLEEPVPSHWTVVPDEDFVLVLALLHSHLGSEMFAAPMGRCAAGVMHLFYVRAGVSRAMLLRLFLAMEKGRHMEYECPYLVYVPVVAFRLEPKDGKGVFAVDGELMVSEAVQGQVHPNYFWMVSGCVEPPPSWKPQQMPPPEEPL

SMILES	inhibition [1]	IC50 (Sphingosine kinase 2 [2])	inhibition (U-251)	also measured
N=C(N)N1CCC[C@H]1Cc1nc(-c2ccc(Cn3cc(-c4ccc(C(F)(F)F)cc4)nn3)cc2)no1			Active	
Cn1cc(-c2cn(Cc3ccc(-c4noc(C[C@@H]5CCCN5C(=N)N)n4)cc3)nn2)cn1	> 50%			
N=C(N)N1CCC[C@H]1Cc1nc(-c2ccc(Cn3cc(-c4ccccc4)nn3)cc2)no1	> 50%		Active	
Cc1ccc(S(=O)(=O)Nc2cccc(/C=N/c3ccccc3NS(=O)(=O)c3ccc(C)cc3)c2)cc1				Ki (Sphingosine kinase 2 [3]): 6900 nM; Ki (Sphingosine kinase 1): 27000 nM
N=C(N)C1(c2nc(-c3ccc(Cn4cc(-c5ccccc5)nn4)cc3)no2)CC1	> 50%		Active	
N=C(N)N1CCC[C@H]1c1nc(-c2ccc(Cn3cc(-c4ccccc4)nn3)cc2)no1	> 50%			
O=C(NCc1ccncc1)C12CC3CC(C1)CC(c1ccc(Cl)cc1)(C3)C2 [ABC-294640]				inhibition at 125 µM (U-251): 50%
Cn1cc(-c2cn(Cc3ccc(-c4noc(C5(C(=N)N)CC5)n4)cc3)nn2)cn1	> 50%		Active	

Further lines, with some results ahead:

inhibition [1]	IC50 (Sphingosine kinase 2 [2])	SMILES	inhibition (U-251)	also measured
> 50%		N=C(N)C1(c2nc(-c3ccc(Cn4cc(C5CC5)nn4)cc3)no2)CC1		
> 50%		N=C(N)N1CCC[C@H]1Cc1nc(-c2ccc(Cn3cc(-c4ccccn4)nn3)cc2)no1		
> 50%		COc1ccc(-c2cn(Cc3ccc(-c4noc(C[C@@H]5CCCN5C(=N)N)n4)cc3)nn2)cc1	Active	
> 50%	248 nM	N=C(N)N1CCC[C@H]1c1nc(-c2ccc(Cn3cc(C4CC4)nn3)cc2)no1		
> 50%	280 nM	N=C(N)N1CCC[C@H]1Cc1nc(-c2ccc(Nc3nc(-c4cccc(C(F)(F)F)c4)cs3)cc2)no1		
> 50%	359 nM	N=C(N)N1CCC[C@H]1c1nc(-c2ccc(Cn3cc(-c4ccc(C(F)(F)F)cc4)nn3)cc2)no1	Active	
> 50%	266 nM	COc1ccc(-c2cn(Cc3ccc(-c4noc([C@@H]5CCCN5C(=N)N)n4)cc3)nn2)cc1	Active	
> 50%		N=C(N)N1CCC[C@H]1c1nc(-c2ccc(Cn3cc(-c4ccccn4)nn3)cc2)no1		
> 50%	391 nM	N=C(N)N1CCC[C@H]1c1nc(-c2ccc(Cn3cc(-c4ccc(F)cc4)nn3)cc2)no1		
> 50%	687 nM	N=C(N)N1CCC[C@H]1c1nc(-c2ccc(Cn3cc(-c4cccs4)nn3)cc2)no1		
> 50%	254 nM	CCCCc1cn(Cc2ccc(-c3noc([C@@H]4CCCN4C(=N)N)n3)cc2)nn1		
